Screens deposited in PubChem by several laboratories.
OXTR agonist = human OXTR agonism; CHO-OTR cells, Fluo-8 calcium fluorescence; normalized: DMSO 0%, oxytocin 100%; AID 2435; 320,000 compounds, 0.32% hits; activation, % at 3 µM;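 active = activation above the mean of all tested compounds plus 3 SD, cutoff set per screening run, cut at about 20% in these data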;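 also: peak over basal fluorescence ratio from a 100 s FLIPR kinetic read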
Target sequence (P30559 whole entry, looked up): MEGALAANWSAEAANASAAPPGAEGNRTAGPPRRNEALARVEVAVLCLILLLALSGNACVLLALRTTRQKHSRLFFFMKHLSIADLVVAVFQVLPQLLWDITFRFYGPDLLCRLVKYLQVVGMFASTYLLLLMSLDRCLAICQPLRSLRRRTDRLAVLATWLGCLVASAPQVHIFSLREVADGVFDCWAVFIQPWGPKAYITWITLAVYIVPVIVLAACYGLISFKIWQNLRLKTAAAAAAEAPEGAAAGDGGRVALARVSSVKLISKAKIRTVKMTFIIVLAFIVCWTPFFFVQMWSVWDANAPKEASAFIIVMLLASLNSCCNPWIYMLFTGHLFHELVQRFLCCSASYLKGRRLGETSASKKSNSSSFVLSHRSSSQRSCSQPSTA
TRPML3 agonist = agonists of human TRPML3 channel | Q8TDD5 | HEK293 TRPML3-YFP, Fluo-8 calcium fluorescence; 100% = the carbachol control signal | activation, % at 3 µM | 220,000 compounds, 0.29% hits | AID 1448;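 active = activation above its plate's cutoff, the mean activation of the plate's test wells plus 3 SD, cut at about 12% in these data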
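Test system: TRPML3-YFP stable HEK293 cells. Doses: single point at 3 µM. Incubation: dye loading 1 h 37 °C then 30 min ambient, 125 s read. Signal: Fluo-8 calcium dye fluorescence, ex 470-495, em 515-575 nm. Measure: percent activation from peak-to-basal fluorescence ratio, scaled between DMSO and carbachol.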
zfTRPN1 agonist = activates the zebrafish TRPN1 channel | activation, % at 3 µM | HEK293 zebrafish TRPN1-YFP, Fluo-8 calcium fluorescence; 100% = response to 87 µM carbachol | 220,000 compounds, 0.18% hits;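 active = activation above its plate's cutoff, the mean activation of test wells on that plate plus 3 SD, cut at about 19% in these data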
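Control set: carbachol 87 µM as high control, DMSO as low control; system: HEK293 stable line with zebrafish TRPN1-YFP; read-out: % activation versus carbachol response; detection: intracellular calcium fluorescence with Fluo-8; doses: single test compound dose, 3 µM nominal, 0.3% DMSO; schedule: dye 1 h 37 °C plus 30 min RT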
V1R ag counter = counter-screen for oxytocin receptor agonists: human V1a receptor agonists; P37288; CHO-V1R cells, Fluo-8 calcium fluorescence, agonist mode; 0% DMSO, 100% 3 nM vasopressin; activation, % at 3 µM; 320,000 compounds, 0.25% hits;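 active = activation above the mean activation of all tested compounds plus 3 SD, per screening run, cut at about 20% in these data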;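 also: signal is peak over basal fluorescence ratio across a 100 second FLIPR read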
CRFR2-BP ag = CRF-BP/CRF-R2 complex agonism; HEK293 CRF-R2/CRF-BP, calcium dye fluorescence (FLIPR); percent of saturating CRF peptide response; activation, % at 13.2 µM; 350,000 compounds, 0.46% hits;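 active = activation of at least 50%, plus an integration ratio under a set limit after plate pattern correction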
OXTR potentiator = human OXTR potentiation. CHO-OTR cells, Fluo-8 calcium fluorescence, potentiator mode; 0% = oxytocin EC15, 100% = EC100. AID 2445. P30559. activation, % at 3 µM. 320,000 compounds, 0.061% hits;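 active = activation above that plate's cutoff, the mean activation of tested compounds plus 3 SD, cut at about 6.6% in these data, passing the limit was not always enough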
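Assay system: CHO cell line stably expressing human OTR | Also added: Oxytocin at about EC15, sub-maximal agonist stimulus | Times: Compound 6 min at room temperature before oxytocin, 100 s read | Measured by: Fluo-8 intracellular calcium fluorescence, ex 470-495, em 515-575 nm | Controls: EC15 oxytocin alone as 0%, 75 nM oxytocin as 100%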
A number is an active result; 0 = inactive; - = not tested or not shown; + = active, no number. Most compounds without a hit are left out; they make up all but 0.83% or so of the library.

SMILES | OXTR agonist | TRPML3 agonist | zfTRPN1 agonist | V1R ag counter | CRFR2-BP ag | OXTR potentiator
O=C(O)C(Cc1ccccc1)N1C(=O)C2C3CCC(C3)C2C1=O (configuration not stated) | - | - | - | - | 0 | -
O=C(CNS(=O)(=O)c1cccc2nsnc12)NCCc1ccccc1 | 0 | - | - | 0 | 0 | 0
COc1ccc(NC(=O)CCNC(=O)c2ccccc2Cl)cc1S(=O)(=O)N1CCCCC1 | - | - | - | - | 0 | -
CN1CCc2c(sc(/N=C/c3cccs3)c2C(N)=O)C1 | 0 | 0 | 0 | 0 | 60 | 0
CCOC(=O)C1CCCN(c2ncnc3c2cnn3-c2ccc(OC)cc2)C1 (configuration not stated) | 0 | 0 | 0 | 0 | 0 | 0
COc1ccc(NS(=O)(=O)c2ccc(NC(=S)NC(=O)C(C)C)cc2)cc1 | 20 | 0 | 0 | 24 | 0 | 0
C/C=C(\C)C(=O)OC1[C@H](OC(C)=O)C2(CO)C(CC1(C)C)C1=CCC3C4(C)CCC(O[C@@H]5O[C@H](C(=O)O)[C@@H](O[C@@H]6O[C@H](CO)[C@@H](O)[C@H](O)[C@H]6O)[C@H](O)[C@H]5O[C@H]5O[C@H](CO)[C@@H](O)[C@H](O)[C@H]5O)[C@](C)(CO)C4CCC3(C)[C@]1(C)C[C@H]2O (some centres not stated) | - | - | - | - | 159 | -
CCCc1cc(=O)[nH]c(SCC(=O)Nc2sccc2C#N)n1 | - | - | - | - | 0 | -
CC(CC(=O)N1CCN(S(=O)(=O)c2ccc(Cl)cc2)CC1)n1cncn1 (configuration not stated) | 0 | - | - | 0 | 0 | 0
NC(=O)c1c(NC(=O)c2ccccc2)sc2c1CCN(Cc1ccccc1)C2 | 0 | - | - | 0 | 178 | 0
CCNc1ccc2noc3c2c1C(=O)c1ccccc1-3 | 110 | 0 | 0 | 78 | 192 | 0
CCCn1c(=O)c(C(=O)Nc2ncccc2C)c(O)c2ccccc21 | 30 | 0 | 0 | 28 | 0 | 0
Cc1nc2ccccc2c(=O)n1CCc1ccccc1 | 0 | - | - | 0 | 0 | 0
Cc1ccc(C(=O)NCCNC(=O)c2ccc(F)cc2)cn1 | 0 | - | - | 0 | 80 | 0
Cc1ccc(C)c(C(=O)N(Cc2nc(-c3ccc(Cl)cc3)no2)C(C)C)c1 | 0 | 28 | 0 | 0 | 0 | 0
N#Cc1cc(C(=O)c2cc(F)ccc2O)cn(-c2nccs2)c1=O | 135 | 23 | 28 | 84 | 341 | 0
CCOc1ccc(CN2CCN(Cc3cc4ccccc4[nH]3)CC2CCO)cc1 (configuration not stated) | - | 0 | 0 | - | 0 | -
Cc1ccc(C)c(NC(=O)c2ccccc2NS(=O)(=O)c2cc([N+](=O)[O-])ccc2C)c1 | 0 | 18 | 27 | 0 | 63 | 0
CC(=O)Oc1ccc2c(c1)Oc1cc(OC(C)=O)ccc1C21OC(=O)c2ccccc21 | 938 | 506 | + | + | 368 | 0
CCCN1CCc2c(sc(NC(=O)c3ccc(S(=O)(=O)N4CCCC4)cc3)c2C(N)=O)C1 | 0 | - | - | 0 | 62 | 0
Cc1ccc(-n2nc(C)c(C(=O)Nc3cccc(C(=O)NC4CC4)c3)n2)c(C)c1 | 0 | - | - | 0 | 0 | 0
CC1(C(=O)NCc2ccc(Cl)c(Cl)c2)Oc2cccnc2NC1=O (configuration not stated) | 25 | 0 | 0 | 21 | 0 | 0
COc1ccc(NC(=O)C2CCCN(S(=O)(=O)c3ccccc3)C2)c(OC)c1 (configuration not stated) | 0 | - | - | 0 | 0 | 0
CCOc1ccc(S(=O)(=O)NCCC(=O)NCc2cccnc2)cc1 | 0 | - | - | 0 | 0 | 0
O=c1c2cc(Br)ccc2nc(-c2ccc(Cl)cc2)n1O | 0 | - | - | 0 | 73 | 0
SMILES | OXTR agonist | TRPML3 agonist | zfTRPN1 agonist | V1R ag counter | CRFR2-BP ag | OXTR potentiator
CC(C)(C)n1nnnc1C(c1cccnc1)N(Cc1ccccc1)Cc1ccco1 (configuration not stated) | 0 | 0 | 0 | 0 | 0 | 0
Cc1ccc(S(=O)(=O)NC(C(=O)O)c2ccccc2)cc1 (configuration not stated) | 0 | 0 | 0 | 0 | 133 | 0
CCN(CC)c1ccc(/C=C(/C#N)C(=O)NCc2ccccc2)o1 | 29 | 14 | 0 | 26 | 141 | 0
C[C@@H]1CN([C@H](C)CO)C(=O)CCCn2cc(nn2)CO[C@H]1CN(C)S(=O)(=O)c1ccccc1 | - | - | - | - | 0 | -
COc1ccc2c(c1OC)C(=O)OC2 | 0 | 0 | 0 | 0 | 0 | 0
COc1ccc(NC2CCCN(C(=O)c3ccccc3N3CCOCC3)C2)cc1OC (configuration not stated) | 0 | - | - | 0 | 0 | 0
CC(=O)OC1COC(OC2C(O)C(C)OC(OC3C(OC4CCC5(C)C(CCC6(C)C5CC=C5C7CC(C)(C)CCC7(C(=O)O)CCC56C)C4(C)CO)OCC(O)C3O)C2O)C(O)C1OC(C)=O (configuration not stated) | 92 | 95 | 123 | 115 | - | 0
O=C(Cc1cccs1)N(Cc1cccs1)C1(C(=O)NC2CCCC2)CCCCC1 | 24 | 0 | 0 | 28 | 0 | 0
Cc1csc(NC(=O)Cc2ccccc2[N+](=O)[O-])n1 | 0 | 0 | 0 | 0 | 208 | 0
COc1cccc(C2=NOC(C(=O)Nc3ccc4c(c3)OCO4)C2)c1OC (configuration not stated) | 0 | - | - | 0 | 0 | 0
CSc1ccc(/C=C(\C#N)C(=O)NC2CCCCC2)cc1 | 0 | 0 | 0 | 0 | 0 | 0
Nc1ccc2c(c1)Cc1cc([N+](=O)[O-])ccc1-2 | 22 | 15 | 0 | 31 | 111 | 0
COc1ccc(C(=O)NNC(=S)NC(=O)c2ccc(Cl)cc2)cc1 | 71 | - | - | 76 | 117 | 0
Cc1cccc(OCC(=O)N(C)c2c(N)n(Cc3ccccc3)c(=O)[nH]c2=O)c1C | 0 | - | - | 0 | 0 | 0
c1ccc(-c2nc3cccnc3nc2-c2ccccc2)cc1 | 0 | - | - | 0 | 0 | 0
Cc1oc(C)c2c(=O)ccc3c(c12)OC(N)=C(C#N)C3c1ccccc1Cl (configuration not stated) | 0 | 0 | 0 | 0 | 0 | 0
Cc1cccc(N2C(=O)C(O)=C(C(=O)c3cccs3)C2c2ccc(F)cc2)n1 (configuration not stated) | 0 | 0 | 0 | 0 | 0 | 0
COc1ccc(CNC(=O)C(C)n2ccc3cc(S(=O)(=O)N4CCCCCC4)ccc32)cc1 (configuration not stated) | 0 | - | - | 0 | 0 | 0
c1nnc(NCNc2nncs2)s1 | - | - | - | - | 60 | -
COc1cc(/C=C(\C#N)C(=O)NCCc2ccccc2)cc(OC)c1O | 0 | 0 | 0 | 0 | 67 | 0
COc1ccc(N(C(=O)C(C)C)S(=O)(=O)c2ccc3ccccc3c2)cc1 | 0 | - | - | 0 | 0 | 0
N#Cc1cc(C(=O)c2ccccc2O)cn(-c2nccs2)c1=O | 90 | 34 | 47 | 55 | 239 | 0
COc1cc(N2CCCC2)c(OC)cc1/C=C1/NC(=S)NC1=O | 48 | 17 | 60 | 36 | 178 | 0
COc1ccc(C2=Nn3c(nnc3-c3ccccc3OC)SC2)cc1OC1CCOC1 (configuration not stated) | 0 | - | - | 0 | 0 | 0
